Bioassay records as filed in PubChem.
Sampled rows, rich in hits. Any-hit rate of the full collection: about 1.3%.
CHT allo act – human CHT allosteric activation; Q9GZV3; CHT-expressing cells, membrane potential dye, choline EC20; stronger effect = higher value; LV-AA mutant CHT in HEK293 cells; B-score at 10 µM; 310,000 compounds, 0.49% hits; AID 488977;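 active = initial fluorescence not abnormally high and integrated response B-score, plate-corrected, over 3 SD above library mean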
proCasp7 act – counter-screen for procaspase-3 activators: activators of human procaspase-7; P55210; recombinant procaspase-7, Ac-DEVD-pNA absorbance 405 nm; D23A/D198A/D206A triple mutant, cannot self-cleave; scale: DMSO 0, 5 µM enzyme 100; activation, % at 8.5 µM; 330,000 compounds, 0.093% hits; AID 463210;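 active = percent activation above the screen-wide mean plus 3 SD, cut at about 25% in these data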
Target sequence (P55210 whole entry D23A/D198A/D206A): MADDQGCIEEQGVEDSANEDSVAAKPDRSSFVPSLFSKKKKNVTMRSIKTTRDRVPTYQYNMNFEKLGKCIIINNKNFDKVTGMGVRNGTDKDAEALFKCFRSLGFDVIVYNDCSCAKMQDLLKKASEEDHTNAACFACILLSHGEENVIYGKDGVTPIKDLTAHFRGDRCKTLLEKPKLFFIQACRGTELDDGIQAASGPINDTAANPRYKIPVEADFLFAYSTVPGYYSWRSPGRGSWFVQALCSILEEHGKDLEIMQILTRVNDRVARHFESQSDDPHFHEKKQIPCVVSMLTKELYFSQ
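Detection: p-Nitroaniline absorbance at 405 nm, read at 0 and 120 min; system: Uncleavable procaspase-7 mutant enzyme; evaluation: % activation from two-timepoint absorbance difference, scaled to controls; times: 1 h enzyme–compound preincubation and 2 h substrate reaction, both 25 °C; buffer or medium: Zinc-free HEPES pH 7.4 with 300 mM NaCl, 0.01% Triton X-100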
proCasp3 act – activators of human procaspase-3; P42574; recombinant procaspase-3 D3A, Ac-DEVD-pNA absorbance 405 nm; activation, % at 8.5 µM; 330,000 compounds, 0.11% hits; AID 463141;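 active = activation above the mean of all tested compounds plus 3 SD, cut at about 21% in these data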;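 also: 0% = DMSO alone and 100% = DMSO wells spiked with extra 5 µM PC-3 D3A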
Target sequence (P42574 whole entry D9A/D28A/D175A): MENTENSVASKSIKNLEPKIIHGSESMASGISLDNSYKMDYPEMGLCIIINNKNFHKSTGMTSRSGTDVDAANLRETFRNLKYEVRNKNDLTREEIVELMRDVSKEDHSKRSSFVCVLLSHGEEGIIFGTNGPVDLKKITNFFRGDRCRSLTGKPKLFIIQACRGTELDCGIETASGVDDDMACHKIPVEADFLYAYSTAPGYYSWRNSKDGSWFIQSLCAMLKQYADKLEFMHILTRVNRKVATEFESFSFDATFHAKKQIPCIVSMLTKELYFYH
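Assay system: Procaspase-3 D3A mutant, all three cleavage aspartates alanine. Buffer or medium: Zinc-free HEPES saline buffer with Triton X-100. Times: 1 h compound preincubation, 2 h substrate hydrolysis at 25 °C. Measured by: 405 nm absorbance of p-nitroaniline, reads at 0 and 120 min. Read-out basis: percent activation relative to control range. Replicates: singlicate.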
CHT inh – inhibits the human high affinity choline transporter; Q9GZV3; CHT-expressing cells, membrane potential dye, choline response; stronger effect = lower value; B-score at 10 µM; 310,000 compounds, 0.86% hits; AID 488975;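 active = B-score over 3 SD under the library average, and starting fluorescence ratio not unusually high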;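 also: choline stimulus applied at its EC90 after an EC20 pre-addition; B-score computed on integrated fluorescence ratio after choline addition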
CHT inh conf – human CHT inhibition, confirmatory screen | CHT-expressing cells, choline membrane potential dye; LV-to-AA substituted CHT, HEK293 cells | CHT activity remaining % of control (stronger effect = lower value), % at 10 µM | 2,400 compounds, 70% hits | shares compounds with CHT inh;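 active = choline transporter activity left, mean of duplicates at 10 µM, below buffer-only control mean minus 3 SD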;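 also: depolarization triggered by choline at its EC90 following an EC20 pre-addition; 0% = hemicholinium-3 full block and 100% = buffer-only control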
HEK293 MPD ctr – activity in parental HEK293 cells lacking CHT; membrane potential dye, choline response; active = decrease or increase beyond buffer ±3SD; membrane potential ratio readout (active if shifted either direction beyond buffer ±3SD; no single direction) at 10 µM; shares compounds with CHT inh; 2,400 compounds, 4% hits;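 also: parental cells lack the transporter so any hit is non-specific; ratio is peak minus trough fluorescence over baseline after EC90 choline challenge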
* marks the source's active call; other numbers are inactive results.

N=c1n(Cc2ccccc2)c2ccccc2n1Cc1ccccc1 was read as CHT allo act inactive, proCasp7 act -4, proCasp3 act -5 and CHT inh inactive.
OC1CCCN(c2c3c(nc4cc(-c5cccc(F)c5)nn24)CCCC3)C1 (stereo unspecified) was read as CHT allo act inactive, proCasp7 act 10, proCasp3 act -3, CHT inh -5.2*, CHT inh conf inactive and HEK293 MPD ctr inactive.
For CC1CC(C)CN(C(=O)C(Cc2ccccc2)NC(=O)c2ccccc2)C1 (stereo unspecified) the results were CHT allo act inactive, proCasp7 act 6, proCasp3 act 6 and CHT inh inactive.
Screening Cn1c(CNC(=O)c2ccc3c(c2)OCO3)nnc1SCC(=O)Nc1ccc(F)cc1F returned CHT allo act inactive, proCasp7 act 1, proCasp3 act -5 and CHT inh inactive.
`C#CCNc1c2c(nc3ncnn13)CC(C)CC2` (stereo unspecified) gave CHT allo act inactive, proCasp7 act 11, proCasp3 act -2, CHT inh -5.2*, CHT inh conf 63%* and HEK293 MPD ctr inactive.
OCC(O)[C@@H](O[C@H]1O[C@H](CO)[C@@H](O)[C@H](O)[C@H]1O)[C@H](O)[C@@H](O)CO (stereo partly specified) was read as CHT allo act inactive, proCasp7 act 6, proCasp3 act -7 and CHT inh inactive.
CC1(C)CC(NC(=O)COc2ccc3ccc(=O)oc3c2)CC(C)(C)N1 was read as CHT allo act inactive, proCasp7 act 11, proCasp3 act 1 and CHT inh inactive.
O=C(Cn1nc(-c2ccccc2)c2ccccc2c1=O)Nc1ccc(O)cc1 was read as CHT allo act inactive, proCasp7 act -1, proCasp3 act 3 and CHT inh inactive.
Screening COc1ccc(C(=O)NC(C)Cc2cnccn2)cc1OC1CCN(C(C)C)CC1 (stereo unspecified) returned CHT allo act inactive, proCasp7 act -11, proCasp3 act 3, CHT inh -7*, CHT inh conf 28%* and HEK293 MPD ctr inactive.
Screening CCOC(=O)C1CCCN(C(=O)Cc2c(F)cccc2Cl)C1 (stereo unspecified) returned CHT allo act inactive, proCasp7 act -7, proCasp3 act 1, CHT inh -5.7*, CHT inh conf 53%* and HEK293 MPD ctr inactive.
`O=C1c2ccccc2-c2cccnc21` gave CHT allo act inactive, proCasp7 act -10, proCasp3 act -1, CHT inh -6.8*, CHT inh conf 37%* and HEK293 MPD ctr inactive.
For Cc1ccc(OCC(O)Cn2c(=N)n(Cc3ccccc3)c3ccccc32)cc1 (stereo unspecified) the results were CHT allo act inactive, proCasp7 act -4, proCasp3 act -2, CHT inh -9*, CHT inh conf 51%* and HEK293 MPD ctr inactive.
`CCCCNC(=O)/C(C#N)=C/c1ccc(-c2ccc(S(=O)(=O)N3CCOCC3)cc2)o1` gave CHT allo act inactive, proCasp7 act -19, proCasp3 act -17, CHT inh -5*, CHT inh conf 69%* and HEK293 MPD ctr inactive.
Screening COc1ccc(C(=O)c2coc3ccc(O)c(CN4CCCC4)c23)cc1 returned CHT allo act inactive, proCasp7 act 14, proCasp3 act -1 and CHT inh inactive.
Screening O=C(Nc1ncc([N+](=O)[O-])s1)c1ccc2c(c1)OCO2 returned CHT allo act inactive, proCasp7 act -28, proCasp3 act -7 and CHT inh inactive.
`CC1=C(C(=O)Nc2cccc(F)c2)C(c2ccsc2)C2=C(CC(C)(C)CC2=O)N1` (stereo unspecified) gave CHT allo act inactive, proCasp7 act -5, proCasp3 act -3 and CHT inh inactive.
Screening CN(Cc1c(C(=O)N/N=C/c2cccc(Cl)c2)nnn1-c1nonc1N)c1ccccc1 returned CHT allo act inactive, proCasp7 act -6, proCasp3 act 8 and CHT inh inactive.
For COc1ccccc1[C@H]1C(c2ccc(F)cc2)=NN(c2ccccc2)[C@@H]1CO the results were proCasp7 act 13 and proCasp3 act 10.
For Cc1nc2cc(-c3ccc(Cl)cc3)nn2c(NCCN(C)C)c1C the results were CHT allo act inactive, proCasp7 act 11, proCasp3 act 8 and CHT inh inactive.
Screening O=S(=O)(c1ccc(F)c(F)c1)N1CCN(CCc2ccccc2)CC1 returned CHT allo act inactive, proCasp7 act 3, proCasp3 act 11, CHT inh -6.8*, CHT inh conf 54%* and HEK293 MPD ctr inactive.
CCSc1nnc(NC(=O)NCC(F)(F)F)s1 was read as CHT allo act inactive, proCasp7 act 2, proCasp3 act -3 and CHT inh inactive.
`C#CC[N+](CC)(CC)CC#Cc1ccccc1` gave CHT allo act inactive, proCasp7 act -4, proCasp3 act 0, CHT inh -7.7*, CHT inh conf 35%* and HEK293 MPD ctr inactive.
Cc1ccccc1N(C)S(=O)(=O)c1ccc2[nH]cc(C(=O)NCC3CCCO3)c(=O)c2c1 (stereo unspecified) was read as CHT allo act inactive, proCasp7 act 5, proCasp3 act 3, CHT inh -7*, CHT inh conf 68%* and HEK293 MPD ctr inactive.
Cc1cccc(C)c1NC(=O)CSc1cc(C(=O)c2nccn2C)c2ccccc2n1 was read as CHT allo act inactive, proCasp7 act -2, proCasp3 act -4, CHT inh -9.5*, CHT inh conf inactive and HEK293 MPD ctr inactive.
For Oc1c(Br)cc(Br)cc1C=Nc1cccc2ncccc12 the results were CHT allo act inactive, proCasp7 act -19, proCasp3 act -13, CHT inh -8.2*, CHT inh conf 53%* and HEK293 MPD ctr inactive.
Screening COc1cc(/C=C2/SC(=Nc3ccc(O)cc3)NC2=O)ccc1O returned CHT allo act inactive, proCasp7 act -8, proCasp3 act -12 and CHT inh inactive.
CC1(OC(=O)CCc2ccccc2)C(=O)C=C2C=C3CCCN3C=C2C1=O (stereo unspecified) was read as CHT allo act inactive, proCasp7 act -5, proCasp3 act 5 and CHT inh inactive.
For Cc1cccc(OCC(O)Cn2c(=N)n(Cc3ccccc3)c3ccccc32)c1 (stereo unspecified) the results were CHT allo act inactive, proCasp7 act 10, proCasp3 act 1, CHT inh -12*, CHT inh conf 57%* and HEK293 MPD ctr inactive.
